Laboratory results as given in ChEMBL document CHEMBL4627320, “Discovery of CRBN E3 Ligase Modulator CC-92480 for the Treatment of Relapsed and Refractory Multiple Myeloma” (J Med Chem, 2020).
The source made the active and inactive calls. The calls are words filed in the database; no cut-off is given here.

What was measured:
PBMC = assay: Cytotoxicity against PBMC (unknown origin); type: cell-based
[1] = (§1) Antiproliferative activity against lenalidomide-resistant human H929-R10-1 cells incubated for 5 days by CellTiter-Glo assay; type: functional; conditions: 120 h
Method in brief: (§2)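 H929 R10-1 cells kept in log phase at 37°C, 5% CO₂, and plated at 5000 cells/well. Compounds were added as 10-point duplicate curves starting at 10µM with 1:3 dilutions, in 0.1% DMSO, final volume 40µl. Plates were incubated for 5 days. Viability was read by CellTiter-Glo luminescence after 1 h at room temperature in the dark. IC50 is the mean of ≥3 separate determinations.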

[2] = target: Protein cereblon/Zinc finger protein Aiolos (Homo sapiens, UniProt Q96SW2+Q9UKT9); assay: Induction of CRBN-mediated pLOC-ePL-tagged aiolos (unknown origin) degradation in human DF15 cells assessed as minimum protein remaining incubated for 4 hrs by luminescence based beta-galactosidase enzyme fragmentation complementation assay; type: cell-based
[3] = target: Protein cereblon/Eukaryotic peptide chain release factor GTP-binding subunit ERF3A (Homo sapiens, UniProt P15170+Q96SW2); assay: Induction of CRBN-mediated pLOC-ePL-tagged GSPT1 (unknown origin) degradation in human DF15 cells assessed as minimum protein remaining incubated for 4 hrs by luminescence based beta-galactosidase enzyme fragmentation complementation assay; type: cell-based
[4] = target: Adrenergic receptor alpha-1 (Homo sapiens) (UniProt P35348+P25100+P35368); assay: Inhibition of adrenergic receptor alpha1 (unknown origin) at 10 uM relative to control; type: protein assay
D(2) dopamine receptor = D(2) dopamine receptor (Homo sapiens, UniProt P14416); assay: Inhibition of D2S (unknown origin) at 10 uM relative to control
[5] = target: Protein cereblon/DNA damage-binding protein 1 (Homo sapiens, UniProt Q96SW2); assay: Displacement of Cy5-conjugated CELMoD from N-terminal 6-His tagged CRBN (1 to 442 residues) (unknown origin)/DDB1 (1 to 1140 residues) (unknown origin) incubated for 10 mins by FRET assay; type: protein assay
[6] = Solubility of the compound; type: physicochemical
Homo sapiens [7] = organism: Homo sapiens; assay: as §1; type: functional; method in brief: as §2
Homo sapiens [8] = organism: Homo sapiens; assay: Induction of apoptosis in lenalidomide-resistant human H929-R10-1 cells assessed as caspase3 induction at 1 uM measured over 150 hrs by live cell imaging analysis; type: functional
Method in brief: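 Lenalidomide-refractory H929 R10-1 cells were treated at concentrations from 1 nM to 1 μM. Caspase-3 induction was quantified by live-cell imaging over 150 h.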

[9] = Drug metabolism in assay cell medium assessed as compound racemization measured within 24 hrs; type: physicochemical
Method in brief: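 Compound held in the same cell medium used for the H929 R10-1 antiproliferation assay; enantiomer levels followed by chiral monitoring over 24 h.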

Compound | IC50 [1] [nM] | EC50 [2] [nM] | EC50 [3] [nM] | inhibition [4] [%] | inhibition (D(2) dopamine receptor) [%] | further results
O=C1CCC(N2Cc3c(OCc4ccc(CN5CCN(c6ccc(Cl)cc6)CC5)cc4)cccc3C2=O)C(=O)N1 (configuration not stated) | 3.6 | 0.1 | > 10000 |  |  | Activity (PBMC): Non-Toxic
CC1CCN(Cc2ccc(COc3cccc4c3CN(C3CCC(=O)NC3=O)C4=O)cc2)CC1 (configuration not stated) | 35.1 | 1 |  | 40.4 | 78.4 | 
CC(C)C1CCN(Cc2ccc(COc3cccc4c3CN(C3CCC(=O)NC3=O)C4=O)cc2)CC1 (configuration not stated) | 1.4 | 0.1 |  | 63 | 94 | 
O=C1CCC(N2C(=O)c3cccc(OCc4ccc(CN5CCN(c6ccc(Cl)cc6Cl)CC5)cc4)c3C2=O)C(=O)N1 (configuration not stated) | 170 | 3.3 | > 10000 |  |  | IC50 [5]: 877 nM
O=C1CCC(N2Cc3c(OCc4ccc(CN5CCC(C(F)(F)F)CC5)cc4)cccc3C2=O)C(=O)N1 (configuration not stated) | 8.3 | 0.6 |  | 41.5 | 95.4 | 
NC(=O)c1ccc(N2CCN(Cc3ccc(COc4cccc5c4CN(C4CCC(=O)NC4=O)C5=O)cc3)CC2)cn1 (configuration not stated) | 3.5 | 0.4 |  | 25.2 | 32.9 | 
C[C@]1(N2Cc3c(OCc4ccc(CN5CCN(c6ccc(F)cc6F)CC5)cc4)cccc3C2=O)CCC(=O)NC1=O | 496 | > 10 |  |  |  | IC50 [5]: > 10000 nM
O=C1CCC(N2Cc3c(OCc4ccc(CN5CCC(F)(F)CC5)cc4)cccc3C2=O)C(=O)N1 (configuration not stated) | 20.5 | 0.5 |  |  |  | 
O=C1CCC(N2Cc3c(OCc4ccc(C(=O)N5CCN(c6ccc(Cl)cc6Cl)CC5)cc4)cccc3C2=O)C(=O)N1 (configuration not stated) | 3.3 | 0.1 |  | 74.1 | 5.6 | solubility [6]: < 7 µg/mL
O=C1CCC(N2Cc3c(OCc4ccc(CN5CCN(c6c(F)cccc6F)CC5)cc4)cccc3C2=O)C(=O)N1 (configuration not stated) | 4 | 0.3 | > 10000 |  |  | Activity (PBMC): Non-Toxic
COc1ccc(N2CCN(Cc3ccc(COc4cccc5c4CN(C4CCC(=O)NC4=O)C5=O)cc3)CC2)cc1 (configuration not stated) | 7.1 | 0.5 | > 10000 |  |  | Activity (PBMC): Non-Toxic
O=C1CCC(N2Cc3c(OCc4ccccc4)cccc3C2=O)C(=O)N1 (configuration not stated) | > 10000 | 7.5 |  |  |  | 
O=C1CCC(N2Cc3c(OCc4ccc(CN5CCN(c6ccccc6F)CC5)cc4)cccc3C2=O)C(=O)N1 (configuration not stated) | 5 | 0.2 | > 10000 |  |  | Activity (PBMC): Non-Toxic
O=C1CCC(N2Cc3c(OCc4ccc(CN5CCN(c6cccc(F)c6)CC5)cc4)cccc3C2=O)C(=O)N1 (configuration not stated) | 3.7 | 0.1 | > 10000 |  |  | Activity (PBMC): Non-Toxic
Nc1cccc2c1CN(C1CCC(=O)NC1=O)C2=O (configuration not stated) |  |  |  |  |  | Activity (Homo sapiens [7]): inactive; Activity (Homo sapiens [8]): Active
O=C1CCC(N2Cc3c(NCc4ccc(CN5CCN(c6ccc(F)cc6F)CC5)cc4)cccc3C2=O)C(=O)N1 (configuration not stated) | 26.3 | 1.5 | > 10000 |  |  | IC50 [5]: 194 nM
O=C1CCC(N2C(=O)c3cccc(OCc4ccc(CN5CCN(c6ccc(F)cc6)CC5)cc4)c3C2=O)C(=O)N1 (configuration not stated) | 146 | 2.1 | > 10000 |  |  | IC50 [5]: 322 nM
O=C1CC[C@@H](N2Cc3c(OCc4ccc(CN5CCN(c6ccc(F)cc6F)CC5)cc4)cccc3C2=O)C(=O)N1 | 4.3 | 0.5 |  |  |  | IC50 [5]: 1160 nM; Drug metabolism [9]: Metabolite_Detected

Compound | IC50 [1] [nM] | EC50 [2] [nM] | EC50 [3] [nM] | inhibition [4] [%] | inhibition (D(2) dopamine receptor) [%] | further results
O=C1CCC(N2Cc3c(OCc4ccc(CN5CCN(c6ccc(F)cc6)CC5)cc4)cccc3C2=O)C(=O)N1 (configuration not stated) | 2.8 | 0.1 | > 10000 | 100 | 94.7 | Activity (PBMC): Non-Toxic
O=C1CCC(N2Cc3c(OCc4ccc(CN5CCN(c6ccccc6)CC5)cc4)cccc3C2=O)C(=O)N1 (configuration not stated) | 2.1 | 0.1 | > 10000 |  |  | Activity (PBMC): Non-Toxic
O=C1CCC(N2Cc3c(OCc4ccc(CN5CCN(c6ccc(Cl)cc6Cl)CC5)cc4)cccc3C2=O)C(=O)N1 (configuration not stated) | 9.2 | 0.2 | > 10000 |  |  | Activity (PBMC): Non-Toxic
Cc1ccc(NC(=O)NCc2ccc3c(c2)CN(C2CCC(=O)NC2=O)C3=O)cc1Cl (configuration not stated) |  |  |  |  |  | IC50 (PBMC): > 5000 nM; Activity (Homo sapiens [7]): Active
C[C@@]1(N2Cc3c(OCc4ccc(CN5CCN(c6ccc(F)cc6F)CC5)cc4)cccc3C2=O)CCC(=O)NC1=O | > 5000 | > 100 |  |  |  | IC50 [5]: 9620 nM
O=C1CCC(N2Cc3c(OCc4ccc(C(=O)N5CCN(c6ccc(F)cc6)CC5)cc4)cccc3C2=O)C(=O)N1 (configuration not stated) | 3.7 | 0.3 |  |  |  | solubility [6]: < 7 µg/mL
O=C1CCC(N2Cc3c(OCc4ccc(C(=O)N5CCN(c6ccc(Cl)cc6)CC5)cc4)cccc3C2=O)C(=O)N1 (configuration not stated) | 6.2 | 0.1 |  | 33.7 | 7.9 | solubility [6]: < 7 µg/mL
O=C1CCC(N2Cc3c(OCc4ccc(CN5CCN(c6ccccn6)CC5)cc4)cccc3C2=O)C(=O)N1 (configuration not stated) | 4.6 | 0.4 |  | 99 | 98 | 
CN1C(=O)CCC(N2Cc3c(OCc4ccc(CN5CCN(c6ccc(F)cc6F)CC5)cc4)cccc3C2=O)C1=O (configuration not stated) | 632 | > 10000 | > 10000 |  |  | IC50 [5]: 28000 nM
O=C1CCC(N2Cc3c(OCc4ccc(CN5CCN(c6ccc(F)cn6)CC5)cc4)cccc3C2=O)C(=O)N1 (configuration not stated) | 7.4 | 0.7 |  | 97.7 | 90.8 | 
CC(C)N1CCN(Cc2ccc(COc3cccc4c3CN(C3CCC(=O)NC3=O)C4=O)cc2)CC1 (configuration not stated) | 35.1 | 0.3 |  |  |  | 
O=C1CCC(N2Cc3c(OCc4ccc(C(=O)N5CCN(c6ccc(F)cc6F)CC5)cc4)cccc3C2=O)C(=O)N1 (configuration not stated) | 4.9 | 0.1 |  | 70.3 | 0.4 | solubility [6]: < 7 µg/mL
CN1CCN(Cc2ccc(COc3cccc4c3CN(C3CCC(=O)NC3=O)C4=O)cc2)CC1 (configuration not stated) | 510 | 3 |  |  |  | 
O=C1CC[C@H](N2Cc3c(OCc4ccc(CN5CCN(c6ccc(F)cc6F)CC5)cc4)cccc3C2=O)C(=O)N1 | 3.8 | 0.1 |  |  |  | IC50 [5]: 37 nM
O=C1CCC(N2Cc3c(OCc4ccc(CN5CCN(c6ccc(Cl)cc6Cl)CC5=O)cc4)cccc3C2=O)C(=O)N1 (configuration not stated) | 6.7 | 0.6 |  |  |  | solubility [6]: < 7 µg/mL
CC1(C)CCN(Cc2ccc(COc3cccc4c3CN(C3CCC(=O)NC3=O)C4=O)cc2)CC1 (configuration not stated) | 9.9 | 0.3 |  | 21.5 | 66 | 
N#Cc1cccnc1N1CCN(Cc2ccc(COc3cccc4c3CN(C3CCC(=O)NC3=O)C4=O)cc2)CC1 (configuration not stated) | 56 | 1 |  | 92.1 | 100 | 
O=C1CCC(N2C(=O)c3cccc(OCc4ccc(CN5CCN(c6ccc(F)cc6F)CC5)cc4)c3C2=O)C(=O)N1 (configuration not stated) | 159 | 2.4 | > 10000 |  |  | IC50 [5]: 502 nM
